# Assay outcomes: PubChem BioAssay, several laboratories
# The list is not random: actives were taken first. Their share in the collection is about 3.9%.
# DNA FID counter = compounds displacing fluorescent DNA intercalator, primary screen, artefact control for HCV NS3 helicase inhibitor project, biochemical, FID fluorescence; DNA fluorescent intercalator displacement; inhibition, % at 7.9 µM; hit rate 0.17% among 290,000; in the data active = inhibition above about 37%;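 note: 0% = vehicle and 100% = reference compound; higher means more ethidium bromide displaced from hairpin DNA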
# HCV core dimer = inhibitors of HCV core protein dimerization, primary screen, biochemical, TR-FRET, high-throughput | AID 1899, 2009 | hit rate 0.33% among 300,000 | TR-FRET GST/Flag-core106 dimerization, 1536-well | inhibition, % at 5 µM;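 active = inhibition above the mean of all tested compounds plus 3 SD, set per screening campaign, cut at about 45% in these data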
#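 assay system = GST-tagged and Flag-tagged HCV core protein residues 1-106 | controls = unlabelled core106 and no-GST-core106 wells | incubation = compound-protein-antibody incubation 4 h at 22.5 °C | probe or stimulus = Eu donor and XL665 acceptor anti-tag antibodies | read-out = % inhibition based on acceptor/donor emission ratio | signal = TR-FRET 671 and 617 nm emission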
# HSF-1 act = HSF-1 activators, primary screen, NIH3T3-HGL cells, MG132 stress, luminescence, single point; NIH3T3-HGL HSF-1 luciferase reporter, 8 h; 100% = twice DMSO control signal; activation, % at 9 µM; hit rate 1.7% among 300,000; AID 504408, 2011;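 active = mean replicate activation of at least 50% with a set share of replicates each reaching 50%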;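 note: 0% = median of the neutral control wells and 100% = twice that signal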
# HSF1 inhib = HSF1 inhibitors in luciferase reporter cells, primary screen, cell-based, NIH3T3, luminescence. hit rate 0.77% among 300,000. activity change, negative = inhibition, % at 7.5 µM (by protocol). NIH3T3-HGL HSE-luciferase, MG132-induced, luminescence 8 h; hits give low values;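 active = more than half of replicate wells show activity change below -50%, luminescence cut by over half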;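 note: luciferase reports HSF-1 transcriptional activity via heat shock element; 0% = median of DMSO wells and -100% = zero luminescence signal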
# HSP90 inh = HSP90 inhibitors, primary screen, cell lysate, luminescence; AID 1789, 2009; inhibition, % at 5.6 µM; Rabbit reticulocyte lysate, luciferase refolding luminescence, 3 h; Heat shock protein HSP 90 (rabbit reticulocyte lysate; luciferase refolding); hit rate 0.91% among 290,000;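 active = inhibition above the screen-wide mean plus 3 SD, computed separately per campaign, cut at about 16% in these data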;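 note: 0% = DMSO wells and 100% = 60 µM geldanamycin wells; inhibitors lower the luminescence because luciferase stays unfolded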
# HCV NS3 hel inh = inhibitors of HCV NS3 helicase, primary screen, biochemical, Cy5 molecular beacon fluorescence; Hepatitis C virus NS3 helicase; NS3 helicase DNA unwinding; inhibition, % at 10.9 µM; hit rate 0.56% among 290,000;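 active = inhibition above the mean of all tested compounds plus 3 SD, set per campaign, cut at about 35% in these data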;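 note: 0% = DMSO wells and 100% = thioflavine S control wells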
#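 Measured by: Cy5 fluorescence, 0 and 60 min reads / Assay system: NS3 helicase fragment of HCV / Control set: low DMSO, high thioflavine S at 110 µM / Times: 1 h reaction at 25 °C, ATP-initiated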
# HSP90 confirm = HSP90 inhibitors, confirmation, cell lysate, luminescence; shares compounds with HSP90 inh; rabbit reticulocyte lysate, luciferase refolding luminescence, 3 h; inhibition, % at 5.9 µM; hit rate 64% among 2,300; in the data active = inhibition above about 18%;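 note: 0% = vehicle wells and 100% = reference inhibitor wells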
# luciferase ctr = firefly luciferase inhibitors, HSP90 counter-screen, confirmation, artefact control for HSP90 inhibitor project, biochemical, luminescence, triplicate; purified native firefly luciferase; shares compounds with HSP90 inh; inhibition, % at 5.9 µM; hit rate 48% among 2,300; AID 1847, 2009;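 active = inhibition above the mean inhibition of all tested sample wells plus 3 SD, cut at about 10% in these data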;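 note: 0% = DMSO with luciferase and 100% = wells lacking luciferase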
# Target sequence (P08659 whole entry, looked up): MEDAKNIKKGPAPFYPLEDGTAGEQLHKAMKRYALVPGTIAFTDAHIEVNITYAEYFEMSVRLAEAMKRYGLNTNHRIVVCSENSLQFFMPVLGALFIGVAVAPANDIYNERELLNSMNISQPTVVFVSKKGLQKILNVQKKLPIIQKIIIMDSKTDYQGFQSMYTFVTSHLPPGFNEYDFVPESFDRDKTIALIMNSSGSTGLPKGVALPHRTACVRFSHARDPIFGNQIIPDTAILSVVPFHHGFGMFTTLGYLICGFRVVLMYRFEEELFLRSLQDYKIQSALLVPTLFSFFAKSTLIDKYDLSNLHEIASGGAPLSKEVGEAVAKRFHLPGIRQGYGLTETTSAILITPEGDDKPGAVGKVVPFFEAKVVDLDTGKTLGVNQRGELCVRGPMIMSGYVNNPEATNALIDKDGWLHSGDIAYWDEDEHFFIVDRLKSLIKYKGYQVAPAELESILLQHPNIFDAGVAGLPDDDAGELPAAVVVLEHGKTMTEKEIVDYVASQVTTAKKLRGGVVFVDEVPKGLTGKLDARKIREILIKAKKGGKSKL
# Starred values were filed as active, the others as inactive; ? = inconclusive; / = not tested or not shown.
SMILES,DNA FID counter,HCV core dimer,HSF-1 act,HSF1 inhib,HSP90 inh,HCV NS3 hel inh,HSP90 confirm,luciferase ctr
COc1cccc(C2/C(=C(/O)c3ccc4c(c3)CC(C)O4)C(=O)C(=O)N2c2nnc(C)s2)c1 (stereo unspecified),-38.6,4.2,14.9,1.0,-3.6,-2.7,/,/
O=C(Cn1ncc(N2CCOCC2)c(Cl)c1=O)c1ccc(Cl)cc1,-8.3,4.2,19.4,22.8,-0.6,-5.8,/,/
O=C(NC(=O)c1ccccc1O)c1ccc2c(c1)CCO2,-6.7,-1.9,19.9,17.4,19.1*,-1.5,24.3*,-2.5
C/C=C/c1ccc(OCC(=O)O)c(OC)c1,-18.8,-0.2,2.3,-3.3,3.7,1.6,/,/
COC(=O)c1nn(-c2ccc3c(c2)CCN3C(C)=O)cc1O,-1.6,4.5,-60.9,-58.4*,85.5*,1.0,87.8*,74.2*
C=COCCNC(=O)Nc1ccc(Cl)c(Cl)c1,2.9,-0.6,35.4,7.9,0.7,-4.2,/,/
Cc1ccc(S(=O)(=O)c2c(N)n(CCCO)c3nc4ccccc4nc23)cc1,-12.5,2.8,27.2,11.7,1.2,-3.0,/,/
c1ccc(-c2noc(-c3ccncc3)n2)nc1,-1.0,0.1,7.0,0.5,18.2*,4.6,18.5*,-4.4
CC(C)(C)c1ccc(-c2nc(-c3ccncc3)no2)cc1,-5.4,-0.1,-37.4,-27.2,20.3*,-1.8,33.4*,32.4*
O=C(Nc1ccc(CN2CCOCC2)cc1)c1cc2ccccn2n1,-2.5,-17.4,-45.0,-36.1,44.7*,8.2,61.5*,41.2*
Nc1nc2ccccc2n1C(=O)c1ccc(F)cc1,0.0,6.7,38.9,14.6,39.8*,-10.5,53.8*,35.4*
CCCn1c(C)cc(C(=O)COC(=O)c2nccnc2N)c1C,-8.4,-0.4,12.1,0.8,24.9*,-8.0,40.0*,57.1*
CC1(C)C2CCC(C2)C1(C)NC(=O)CN1CCOCC1 (stereo unspecified),1.1,-6.4,/,/,27.6*,-0.6,1.1,-3.9
COc1cccc(/C=C/c2ccccn2)c1O,0.9,-0.1,34.8,28.5,17.3*,-3.0,17.4*,9.9*
CCC(=O)c1ccc(OCC(=O)OCC(=O)c2cc(C)n(CC3CCCO3)c2C)cc1 (stereo unspecified),/,1.4,-5.1,-6.8,/,/,/,/
c1ccc(-c2nc(-c3nccc4ccccc34)oc2-c2ccccc2)cc1,-5.3,3.5,31.0,5.5,23.3*,-4.3,27.6*,35.2*
O=C(NC1CCCCC1)c1ccc(CS(=O)(=O)c2ccc(Cl)cc2)o1,-34.5,-6.5,11.2,0.8,1.4,0.5,/,/
COc1ccc(C(=O)NCc2nnc(SCC(=O)c3ccccc3)n2C)cc1OC,/,-2.2,-3.5,3.1,/,/,/,/
CC1CCc2nc(NC(=O)C3COc4ccccc4O3)sc2C1 (stereo unspecified),-8.1,-4.7,-75.5,-70.7*,57.0*,-5.4,71.5*,66.5*
CCc1ccc(NC(=O)C2CCN(S(=O)(=O)c3ccc4c(c3)NC(=O)CO4)CC2)cc1,-35.0,4.9,-4.2,4.8,2.2,1.8,/,/
O=C1CCCc2nc3c(cc21)C(O)Oc1ccccc1-3 (stereo unspecified),-1.2,3.0,0.0,-5.7,-2.4,14.3,/,/
O=[N+]([O-])c1ccc(S(=O)(=O)N2CCN=C2SCc2ccc(F)cc2)cc1,1.0,3.7,0.3,0.8,34.6*,1.7,70.3*,-4.5
O=C(CSc1ccccc1)Nc1ccc(-c2nc3ccccc3[nH]2)cc1,6.7,-6.5,48.3,16.5,-3.7,-18.1,/,/
Cc1ccc2oc(=O)c(/C=C(\O)c3cccs3)nc2c1,-2.5,-4.7,118.8*,60.4,18.1*,25.3,41.6*,-16.4
S=C(c1ccc(N2CCCC2)c(Br)c1)N1CCCCC1,-8.2,-0.2,-2.4,-2.6,22.3*,-12.8,0.5,-17.8
SMILES,DNA FID counter,HCV core dimer,HSF-1 act,HSF1 inhib,HSP90 inh,HCV NS3 hel inh,HSP90 confirm,luciferase ctr
CC1(C)Cc2ccccc2C2=NNC(=O)C2=N1,-1.0,-23.9,42.0,24.8,17.2*,-1.2,33.6*,-6.7
O=C(CSc1cccc2cccc(Cl)c12)NCc1cccs1,-9.9,8.1,8.8,9.2,1.0,-3.2,/,/
Cn1c(COc2ccc(Cl)cc2Cl)nnc1SCC(=O)NCC1CCCO1 (stereo unspecified),-29.3,-9.8,16.8,3.4,-0.8,26.9,/,/
CCN(CC)S(=O)(=O)c1ccc(N/N=C/c2ccc(OC)c(OC)c2OC)nc1,-6.4,0.1,6.9,-3.8,6.8,0.3,/,/
Cc1ccc(C(=O)N/C(=C\c2sccc2C)C(=O)NCc2ccco2)cc1,-7.0,1.7,8.0,-8.6,25.4*,-3.1,-3.7,-1.5
O=C(O)c1cccc(-c2nnn(Cc3ccccc3)n2)c1,-5.3,-0.3,-12.4,3.4,28.7*,0.0,35.1*,40.7*
O=C(O)c1cc(N/N=C/C=C/c2ccccc2)ccc1Cl,-15.9,-6.6,9.8,5.2,27.2*,30.9,36.7*,-7.6
CC(=O)NC(=O)NC1OC(=O)C(Cl)=C1Cl (stereo unspecified),4.4,-1.3,?,2.6,-1.1,-2.8,/,/
COc1ccc2c(c1)CCC1C2=NN(/C(C)=C\C(C)=O)C1c1ccc(F)cc1 (stereo unspecified),-19.7,15.5,39.8,31.4,-1.4,0.1,/,/
CCOC(=O)C1=C(C)OC2(O)c3ccccc3C(=O)C12O (stereo unspecified),-2.7,-12.9,20.9,9.7,3.9,-1.4,/,/
CC1=NN(C(=O)c2ccc(Cl)cc2)C(O)(c2ccccc2)C1 (stereo unspecified),-9.4,-5.5,6.3,6.7,-2.8,0.1,/,/
Clc1ccccc1OCc1nnc(-c2ccccc2Br)o1,-7.3,12.0,49.3,38.2,1.1,-1.7,/,/
C=CCNC(=O)C1CC(=O)N(c2ccc(OCC(=O)NCc3ccccc3)cc2)C1 (stereo unspecified),-11.5,-1.3,19.3,1.4,4.6,2.5,/,/
O=[N+]([O-])c1cccnc1NCCc1ccccc1,2.2,-4.9,45.2,27.4,-1.4,-6.6,/,/
